{
  "source": "paper PMC5733704",
  "about": "(Bioorganic & medicinal chemistry, 2017)",
  "key": {"AbFabI": {"target": "AbFabI (Acinetobacter baumannii, UniProt A0ABX6CD96)", "assay": "AbFabI enzyme inhibition, NADH fluorescence IC50 assay", "format": "biochemical", "details": "for pIC50: IC50 against AbFabI, 200 nM AbFabI, 300 μM crotonyl-CoA, 200 μM NADH; for fold higher AbFabI IC50 than compound 23: relative to compound 23"}, "A. baumannii strain 2208 [1]": {"tested_on": "A. baumannii strain 2208", "assay": "Checkerboard MIC with polymixin B nonapeptide against A. baumannii strain 2208", "format": "cell-based"}, "MDR A. baumannii": {"tested_on": "MDR A. baumannii", "assay": "Checkerboard MIC with colistin against MDR A. baumannii", "format": "cell-based"}, "S. aureus": {"tested_on": "S. aureus", "assay": "MIC against S. aureus, stated across the strains tested", "format": "cell-based", "details": "Staphylococcus aureus, read-out: MIC in S. aureus (across strains tested), in μM"}, "SaFabI": {"target": "T1, SaFabI (Staphylococcus aureus, UniProt Q6GI75)", "T1 sequence (Q6GI75 1-256)": "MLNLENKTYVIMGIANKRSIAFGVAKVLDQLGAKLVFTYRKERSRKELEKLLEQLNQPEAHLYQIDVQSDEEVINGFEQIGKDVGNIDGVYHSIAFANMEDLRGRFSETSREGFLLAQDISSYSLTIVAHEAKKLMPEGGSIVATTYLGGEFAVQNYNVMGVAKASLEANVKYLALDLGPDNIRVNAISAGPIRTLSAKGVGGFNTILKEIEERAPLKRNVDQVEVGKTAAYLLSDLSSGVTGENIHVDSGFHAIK", "assay": "SaFabI enzyme inhibition, NADPH fluorescence IC50 assay", "format": "biochemical", "details": "for fold improvement in SaFabI IC50 compared to compound 1: relative to compound 1; for fold less potent than compound 8 (SaFabI IC50): relative to compound 8", "in_short": "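NADPH fluorescence was read at 340/460 nm. Test compound ranged 0.4 nM–200 μM. Percent inhibition came from 10-min slopes versus DMSO control. At least two independent runs, each in duplicate. Interference was checked before substrate addition.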"}, "A. baumannii strain 2208 [2]": {"tested_on": "A. baumannii strain 2208", "assay": "Checkerboard MIC with colistin against A. baumannii strain 2208", "format": "cell-based"}, "[3]": {"tested_on": "E. coli strain BW25113 ΔTolC", "assay": "MIC, microbroth dilution, E. coli efflux pump mutant", "format": "cell-based", "details": "Escherichia coli, BW25113, read-out: MIC E. coli TolC- strain, in μM"}, "[4]": {"tested_on": "S. aureus strain RN4220 overexpressing SaFabI", "assay": "MIC, microbroth dilution, S. aureus RN4220 overexpressing SaFabI", "format": "cell-based", "details": "versus native strain RN4220; 4-fold or higher indicates on-target"}, "[5]": {"tested_on": "S. aureus strain RN4220 overexpressing SaFabI", "details": "control; cited from earlier work"}},
  "note": "pIC50: −log10 of the molar value. “Also recorded” adds a separate entry of the source.",
  "data": [
    {"smiles": "O=C(Cc1ccccc1Cl)N1CCC(c2ccccc2)C1", "note": "(stereo not drawn) [Compound 1]", "values": [
      {"measurement": "pIC50", "setting": "AbFabI", "result": "> 5.00"},
      {"measurement": "Effect", "setting": "A. baumannii strain 2208 [1]", "result": "Synergy"},
      {"measurement": "Effect", "setting": "MDR A. baumannii", "result": "Synergy"},
      {"measurement": "MIC", "setting": "S. aureus", "result": "42 to 84", "unit": "µM"}
    ]},
    {"smiles": "O=C(Cc1ccccc1F)N1CCC(c2ccccc2)C1", "note": "(stereo not drawn) [Compound 2]", "values": [
      {"measurement": "fold improvement in SaFabI IC50 compared to compound 1", "setting": "SaFabI", "result": 2, "unit": "fold"},
      {"measurement": "pIC50", "setting": "AbFabI", "result": "> 5.00"}
    ]},
    {"smiles": "COc1ccccc1C1CCN(C(=O)Cc2ccccc2F)C1", "note": "(stereo not drawn) [Compound 3]", "values": [
      {"measurement": "fold less potent than compound 8 (SaFabI IC50)", "setting": "SaFabI", "result": 9, "unit": "fold"}
    ]},
    {"smiles": "O=C(Cc1cccc(F)c1F)N1CCC(c2ccccc2)C1", "note": "(stereo not drawn) [Compound 4]", "values": [
      {"measurement": "pIC50", "setting": "AbFabI", "result": "> 5.00"}
    ]},
    {"smiles": "COc1ccccc1C1CCN(C(=O)Cc2cccc(F)c2F)C1", "note": "(stereo not drawn) [Compound 5]", "values": [
      {"measurement": "fold less potent than compound 8 (SaFabI IC50)", "setting": "SaFabI", "result": 6, "unit": "fold"}
    ]},
    {"smiles": "O=C(Cc1c(F)cccc1F)N1CCC(c2ccccc2)C1", "note": "(stereo not drawn) [Compound 6]", "values": [
      {"measurement": "fold improvement in SaFabI IC50 compared to compound 1", "setting": "SaFabI", "result": 5, "unit": "fold"},
      {"measurement": "pIC50", "setting": "AbFabI", "result": "> 5.00"}
    ]},
    {"smiles": "COc1ccccc1C1CCN(C(=O)Cc2c(F)cccc2F)C1", "note": "(stereo not drawn) [Compound 7]", "values": [
      {"measurement": "fold poorer SaFabI inhibitory activity compared to compound 6", "setting": "SaFabI; relative to compound 6", "result": "~3", "unit": "fold"},
      {"measurement": "fold less potent than compound 8 (SaFabI IC50)", "setting": "SaFabI", "result": 11, "unit": "fold"},
      {"measurement": "pIC50", "setting": "AbFabI", "result": "> 5.00"},
      {"measurement": "Effect", "setting": "A. baumannii strain 2208 [2]", "result": "excellent synergy"}
    ]},
    {"smiles": "COc1ccccc1C1CCN(C(=O)Cc2ccccc2Cl)C1", "note": "(stereo not drawn) [Compound 8]", "values": [
      {"measurement": "pIC50", "setting": "AbFabI", "result": "> 5.00"},
      {"measurement": "Effect", "setting": "MDR A. baumannii", "result": "Synergy"}
    ]},
    {"smiles": "COc1ccc(C2CCN(C(=O)Cc3ccccc3Cl)C2)cc1", "note": "(stereo not drawn) [Compound 9]", "values": [
      {"measurement": "fold less potent than compound 8 (SaFabI IC50)", "setting": "SaFabI", "result": 25, "unit": "fold"}
    ]},
    {"smiles": "O=C(Cc1ccccc1Cl)N1CCC(c2ccccn2)C1", "note": "(stereo not drawn) [Compound 10]", "values": [
      {"measurement": "Effect", "setting": "A. baumannii strain 2208 [2]", "result": "did not show synergistic behavior; also recorded: No synergy/Synergy"}
    ]},
    {"smiles": "O=C(Cc1ccccc1Cl)N1CCC(c2nccs2)C1", "note": "(stereo not drawn) [Compound 11]", "values": [
      {"measurement": "Effect", "setting": "A. baumannii strain 2208 [2]", "result": "did not show synergistic behavior; also recorded: No synergy"}
    ]},
    {"smiles": "O=C(Cc1ccccc1Cl)N1CCC(c2ccc3c(c2)OCO3)C1", "note": "(stereo not drawn) [Compound 12]", "values": [
      {"measurement": "pIC50", "setting": "AbFabI", "result": "> 5.00"},
      {"measurement": "fold change in AbFabI IC50 compared to compound 1", "setting": "AbFabI; relative to compound 1", "result": "2 to 3", "unit": "fold"},
      {"measurement": "Effect", "setting": "MDR A. baumannii", "result": "Synergy"}
    ]},
    {"smiles": "CC(C)S(=O)(=O)c1ccc(CC(=O)N2CCC(c3ccc4c(c3)OCO4)C2)cc1", "note": "(stereo not drawn) [Compound 22]", "values": [
      {"measurement": "SaFabI enzyme inhibitory activity (in words)", "setting": "SaFabI", "result": "not tolerated"},
      {"measurement": "AbFabI enzyme inhibitory activity (in words)", "setting": "AbFabI", "result": "loss in activity"}
    ]},
    {"smiles": "CC(=O)Nc1ccc(/C=C/C(=O)N2CCC(c3ccccc3)C2)cn1", "note": "(stereo not drawn) [Compound 23]", "values": [
      {"measurement": "Effect", "setting": "A. baumannii strain 2208 [2]", "result": "did not show synergistic behavior; also recorded: No synergy"}
    ]},
    {"smiles": "COc1ccccc1C1CCN(C(=O)/C=C/c2ccc(NC(C)=O)nc2)C1", "note": "(stereo not drawn) [Compound 24]", "values": [
      {"measurement": "pIC50", "setting": "AbFabI", "result": "> 5.00"},
      {"measurement": "MIC", "setting": "[3]", "result": 2, "unit": "µM"},
      {"measurement": "Effect", "setting": "A. baumannii strain 2208 [1]", "result": "Synergy"},
      {"measurement": "Effect", "setting": "MDR A. baumannii", "result": "Synergy"}
    ]},
    {"smiles": "CC(=O)Nc1ccc(/C=C/C(=O)N2CCC(c3ccc4c(c3)OCO4)C2)cn1", "note": "(stereo not drawn) [Compound 26]", "values": [
      {"measurement": "Effect", "setting": "A. baumannii strain 2208 [2]", "result": "did not show synergistic behavior; also recorded: No synergy"}
    ]},
    {"smiles": "CC(=O)Nc1ccc(/C=C/C(=O)N2CCC(c3nccs3)C2)cn1", "note": "(stereo not drawn) [Compound 27]", "values": [
      {"measurement": "fold higher AbFabI IC50 than compound 23", "setting": "AbFabI", "result": "15 to 40", "unit": "fold"},
      {"measurement": "Effect", "setting": "A. baumannii strain 2208 [2]", "result": "did not show synergistic behavior; also recorded: No synergy"}
    ]},
    {"smiles": "CC(=O)Nc1ccc(/C=C/C(=O)N2CCC(c3ccccn3)C2)cn1", "note": "(stereo not drawn) [Compound 28]", "values": [
      {"measurement": "fold higher AbFabI IC50 than compound 23", "setting": "AbFabI", "result": "15 to 40", "unit": "fold"},
      {"measurement": "Effect", "setting": "A. baumannii strain 2208 [2]", "result": "did not show synergistic behavior; also recorded: No synergy"}
    ]},
    {"smiles": "COc1ccccc1C1CCN(C(=O)/C=C/c2ccc(NC(C)=O)cc2)C1", "note": "(stereo not drawn) [Compound 29]", "values": [
      {"measurement": "SaFabI enzyme inhibitory activity (in words)", "setting": "SaFabI", "result": "complete loss in enzyme inhibitory activity"},
      {"measurement": "AbFabI enzyme inhibitory activity (in words)", "setting": "AbFabI", "result": "complete loss in enzyme inhibitory activity"}
    ]},
    {"smiles": "O=C(N[C@H](CO)[C@H](O)c1ccc([N+](=O)[O-])cc1)C(Cl)Cl", "note": "[chloramphenicol]", "values": [
      {"measurement": "fold increase in MIC with S. aureus strain overexpressing SaFabI", "setting": "[4]", "result": "remained unchanged"}
    ]},
    {"smiles": "CC[C@H]1OC(=O)[C@H](C)[C@@H](O[C@H]2C[C@@](C)(OC)[C@@H](O)[C@H](C)O2)[C@H](C)[C@@H](O[C@@H]2O[C@H](C)C[C@H](N(C)C)[C@H]2O)[C@](C)(O)C[C@@H](C)C(=O)[C@H](C)[C@@H](O)[C@]1(C)O", "note": "[erythromycin]", "values": [
      {"measurement": "fold increase in MIC with S. aureus strain overexpressing SaFabI", "setting": "[4]", "result": "remained unchanged"}
    ]},
    {"smiles": "CN[C@@H]1[C@H](O[C@H]2[C@H](O[C@H]3[C@H](O)[C@@H](O)[C@H](N=C(N)N)[C@@H](O)[C@@H]3N=C(N)N)O[C@@H](C)[C@]2(O)C=O)O[C@@H](CO)[C@H](O)[C@H]1O", "note": "[streptomycin]", "values": [
      {"measurement": "fold increase in MIC with S. aureus strain overexpressing SaFabI", "setting": "[4]", "result": "remained unchanged"}
    ]},
    {"smiles": "CN(C)[C@@H]1C(O)=C(C(N)=O)C(=O)[C@@]2(O)C(O)=C3C(=O)c4c(O)cccc4[C@@](C)(O)[C@H]3C[C@@H]12", "note": "[tetracycline]", "values": [
      {"measurement": "fold increase in MIC with S. aureus strain overexpressing SaFabI", "setting": "[4]", "result": "remained unchanged"}
    ]},
    {"smiles": "Oc1cc(Cl)ccc1Oc1ccc(Cl)cc1Cl", "note": "[triclosan]", "values": [
      {"measurement": "fold increase in MIC with S. aureus strain overexpressing FabI", "setting": "[5]", "result": 8, "unit": "fold"}
    ]}
  ]
}
